High-throughput results as filed in PubChem BioAssay.
The list is not random: actives were taken first. Their share in the collection is about 2.3%.
SUMO1 PPI mod – modulators of SUMO1 protein-protein interactions, primary screen, biochemical, uHTS; Small ubiquitin-related modifier 1 (Homo sapiens), P63165; SUMO1 binding to a labelled peptide, TR-FRET, 1 h; inhibition, % at 20 µM; 360,000 compounds, 0.33% hits; AID 602429, 2012; in the data active = inhibition above about 37%
Target sequence (P63165 whole entry, looked up): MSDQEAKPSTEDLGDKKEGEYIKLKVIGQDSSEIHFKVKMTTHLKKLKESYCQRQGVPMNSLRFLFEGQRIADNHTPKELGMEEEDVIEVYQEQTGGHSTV
Scp-1 inhibitor – Scp-1 phosphatase inhibitors, primary screen, biochemical, colorimetric, uHTS | Carboxy-terminal domain RNA polymerase II polypeptide A small phosphatase 1 (Homo … | Recombinant Scp1, phosphopeptide, malachite green phosphate absorbance | inhibition, % at 20 µM | 340,000 compounds, 0.88% hits | AID 493091, 2011;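 active = inhibition above about 50% at 20 µM, limit read from the data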
Target sequence (Q9GZU7 76-261 limits assumed): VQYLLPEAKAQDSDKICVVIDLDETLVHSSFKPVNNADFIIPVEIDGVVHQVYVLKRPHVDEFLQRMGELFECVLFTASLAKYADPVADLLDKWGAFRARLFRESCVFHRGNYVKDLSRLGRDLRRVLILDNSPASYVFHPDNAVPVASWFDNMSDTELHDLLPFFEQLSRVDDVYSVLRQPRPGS
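Material – SCP-1 phosphatase catalytic domain, residues 76-261 · Buffer or medium – Acidic Tris acetate buffer with magnesium and detergent · Also added – Phospho 17-mer peptide substrate · Compound – single 20 µM dose, 1% DMSO · Times – 45 min room-temperature reaction, 5 min colour, 30 min stabiliser · Technique – Phosphate-binding colour reagent, absorbance read at 630 nm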
STEP inh – STEP phosphatase inhibitors, primary screen, biochemical, fluorescence intensity, uHTS. Tyrosine-protein phosphatase non-receptor type 5 (Homo sapiens), P54829. recombinant STEP, OMFP fluorogenic substrate. inhibition, % at 20 µM. 360,000 compounds, 0.25% hits. AID 588621, 2011;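 active = inhibition at 20 µM, scaled per plate between control wells, above about 37%, limit read from the data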
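Material: STEP (striatal-enriched tyrosine phosphatase) enzyme, cell-free; Compound dosing: 20 µM single dose in 1% DMSO; Technique: fluorescence read at 480 nm ex / 540 nm em; Times: reaction 20 min, ambient temperature; Medium: 50 mM Bis-Tris pH 6.0 with 2.5 mM DTT and 0.005% Tween 20; Also added: OMFP at 25 µM.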
NadD block – inhibitors of S. aureus NadD, primary screen, biochemical, colorimetric, uHTS; Nicotinate-nucleotide adenylyltransferase NadD (Staphylococcus aureus N315); purified NadD enzyme, colorimetric absorbance read-out; inhibition, % at 20 µM; 360,000 compounds, 0.78% hits; in the data active = inhibition above about 26%
DNMT1 inh – human DNMT1 methyltransferase inhibitors, primary screen, biochemical, molecular beacon, fluorescence, HinP1I cleavage, uHTS | DNA (cytosine-5)-methyltransferase 1 (Homo sapiens), P26358 | inhibition (reported as % activation of signal), % at 10 µM | 360,000 compounds, 0.83% hits; in the data active = inhibition above about 50%
LMPTP inh – LMPTP phosphatase inhibitors, primary screen, biochemical, fluorescence intensity, uHTS; Low molecular weight phosphotyrosine protein phosphatase (Homo sapiens), P24666; recombinant LMPTP-A, OMFP fluorogenic substrate; inhibition, % at 20 µM; 360,000 compounds, 0.22% hits;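 active = compounds that cut the enzyme signal by at least half of the control window in the single-dose screen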
Target sequence (P24666 whole entry, looked up): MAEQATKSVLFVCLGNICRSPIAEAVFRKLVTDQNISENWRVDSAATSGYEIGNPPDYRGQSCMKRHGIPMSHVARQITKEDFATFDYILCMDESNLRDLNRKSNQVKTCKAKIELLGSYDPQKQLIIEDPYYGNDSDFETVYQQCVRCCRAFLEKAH
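test system = LMPTP-A | amount = 0.625 nM LMPTP-A final | reagent = fluorogenic phosphatase substrate OMFP at 400 µM final | incubation = 50 min at room temperature | benchmarks = no-enzyme low control, uninhibited high control | medium = Bis-Tris pH 6.0, DTT, detergent | signal = fluorescence intensity of OMFP turnover product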
Scp1 confirm – Scp-1 phosphatase inhibitors, retest, confirmation, biochemical, colorimetric, single concentration. shares compounds with Scp-1 inhibitor. recombinant SCP-1 catalytic domain, phosphate release, malachite green absorbance. inhibition, % at 20 µM. 2,500 compounds, 61% hits
Scp-1 MG ctr – colorimetric readout interference by compounds, confirmation, artefact control for Scp-1 inhibitor project, biochemical, single concentration; shares compounds with Scp-1 inhibitor; Colorimetric interference counterscreen, malachite green absorbance 630 nm; apparent inhibition (interference), % at 20 µM; 2,500 tested, under 10 active;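 also: compounds added after enzyme reaction finished so only phosphate colour detection is probed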
Scp1 DSF – Scp-1 binding by thermal shift, confirmation, orthogonal assay for Scp-1 inhibitor project, biophysical, differential scanning fluorimetry | shares compounds with Scp-1 inhibitor | Recombinant SCP1, Sypro Orange thermal shift Tm | thermal shift relative to vanadate control, % at 40 µM | 1,500 compounds, 25% hits | AID 540329, 2011;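 active = substances whose mean melting-temperature shift, as a percentage of the reference inhibitor's shift, reaches about 5.3%, limit read from the data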
Large screens that a line does not name were inactive (follow-up assays come after a bar, where shown).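 The calls were made as follows, unless noted: active = inhibition of at least 30% at 20 µM; inactive = the rest.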

CCCCN(C(=O)CN1CC(C)OC(C)C1)c1c(N)n(CC(C)C)c(=O)[nH]c1=O (centres undefined)	none
CCOc1ccc(-c2nc3c(s2)CCc2onc(-c4ccc(OC)cc4)c2-3)cc1	none
O=C(Nc1ccc(Cl)cc1)Nc1cccnc1	none
COc1ccc2[nH]c(=O)c(C(=O)O)cc2c1	none
CCn1ncc(Br)c1C(=O)NC1CCCCCCC1	none
O=C(CCN1C(=O)c2cccc3cccc(c23)C1=O)NCc1cccnc1	none
CCOC(=O)C(=O)Cc1cccnn1	SUMO1 PPI mod 43, Scp-1 inhibitor 75, DNMT1 inh 66 | Scp1 confirm 44 | Scp-1 MG ctr inactive | Scp1 DSF 12
CCn1cc(C(=O)NCc2ccco2)c(=O)c2cc(F)c(N3CCN(C(=O)c4ccco4)CC3)cc21	Scp-1 inhibitor 58 | Scp1 confirm 37 | Scp-1 MG ctr inactive | Scp1 DSF inactive
C/C(=N\NC(=O)c1cc(Cl)ccc1O)c1ccc(Br)s1	Scp-1 inhibitor 93 | Scp1 confirm 80 | Scp-1 MG ctr inactive | Scp1 DSF inactive
Cc1cc(C)c(NC(=S)N(CCc2ccncc2)C(C)C)c(C)c1	Scp-1 inhibitor 61 | Scp1 confirm inactive | Scp-1 MG ctr inactive
O=C(CSc1nc2c(cnn2-c2ccccc2)c(=O)[nH]1)N1CCCCC1	none
C/C(=N\Nc1ccc(Cl)c(C(=O)O)c1)c1ccc[nH]1	Scp-1 inhibitor 73 | Scp1 confirm 59 | Scp-1 MG ctr inactive | Scp1 DSF 17
CCc1cc2c(=O)c(-c3ccc(F)cc3)c(C)oc2cc1OCC(=O)O	none
CCN(CC)S(=O)(=O)c1cc(C(=O)NCCN2CCOCC2)ccc1Cl	none
CCc1nc2nc(C)c(NS(=O)(=O)c3ccc(C)c(C)c3)c(=O)n2[nH]1	none
Cc1ccc(/C=N/NC(=O)Cc2ccc(Cl)cc2)s1	none
CCCc1ccc2oc(C(=O)N3CCC(COC)C3)c(C)c2c1 (centres undefined)	Scp-1 inhibitor 69 | Scp1 confirm inactive | Scp-1 MG ctr inactive
CCOC(=O)N1CCN(S(=O)(=O)c2ccc3[nH]cc(C(=O)O)c(=O)c3c2)CC1	none
COc1ccc(/C=C(\NC(=O)c2ccccc2)C(=O)OC[C@@H]2CCC[N+]3(C)CCCCC23)cc1OC (some centres undefined)	Scp-1 inhibitor 102 | Scp1 confirm 89 | Scp-1 MG ctr inactive | Scp1 DSF inactive
O=C(O)c1ccc(CSc2nc3ccc(NC(=O)c4ccccc4C(=O)O)cc3s2)cc1	Scp-1 inhibitor 58 | Scp1 confirm 43 | Scp-1 MG ctr inactive | Scp1 DSF inactive
O=C(O)c1ccc(N2C(=O)c3cccc4cccc(c34)C2=O)cc1	none
